“Also recorded” adds a separate entry of the source.
Experiments:
[1] = system: high-fat diet-fed/streptozotocin (HFD/STZ) induced T2DM male albino mice; test: Acute hypoglycemic activity, intraperitoneal glucose tolerance test; assay type: in vivo; details: IPGTT, diabetic mice, mean ±SD; for Blood glucose level (1 h): single dose 10 mg kg^−1, 1 h; for Blood glucose level (2 h): single dose 10 mg kg^−1, 2 h; for Blood glucose level (3 h): single dose 10 mg kg^−1, 3 h; for Blood glucose level (6 h): single dose 10 mg kg^−1, 6 h
Outline: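 Diabetic male albino mice (high-fat diet-fed/streptozotocin-induced T2DM) received a single 10 mg kg−1 dose of test compound; the IPGTT was then run. Blood glucose (mg dl−1) was read at 1, 2, 3 and 6 h. The groups were normal control, untreated STZ-diabetic control and treated animals, with n = 4 per group. Values are mean ±SD.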

DPP-4 = DPP-4 (Homo sapiens, UniProt P27487); test: biochemical; assay type: biochemical; details: for DPP-4 suppression activity (in words): human recombinant DPP-4; for IC50: Experimental PIC50, pIC50 = −log IC50, QSAR training set
DPP-4, sequence (P27487 whole entry): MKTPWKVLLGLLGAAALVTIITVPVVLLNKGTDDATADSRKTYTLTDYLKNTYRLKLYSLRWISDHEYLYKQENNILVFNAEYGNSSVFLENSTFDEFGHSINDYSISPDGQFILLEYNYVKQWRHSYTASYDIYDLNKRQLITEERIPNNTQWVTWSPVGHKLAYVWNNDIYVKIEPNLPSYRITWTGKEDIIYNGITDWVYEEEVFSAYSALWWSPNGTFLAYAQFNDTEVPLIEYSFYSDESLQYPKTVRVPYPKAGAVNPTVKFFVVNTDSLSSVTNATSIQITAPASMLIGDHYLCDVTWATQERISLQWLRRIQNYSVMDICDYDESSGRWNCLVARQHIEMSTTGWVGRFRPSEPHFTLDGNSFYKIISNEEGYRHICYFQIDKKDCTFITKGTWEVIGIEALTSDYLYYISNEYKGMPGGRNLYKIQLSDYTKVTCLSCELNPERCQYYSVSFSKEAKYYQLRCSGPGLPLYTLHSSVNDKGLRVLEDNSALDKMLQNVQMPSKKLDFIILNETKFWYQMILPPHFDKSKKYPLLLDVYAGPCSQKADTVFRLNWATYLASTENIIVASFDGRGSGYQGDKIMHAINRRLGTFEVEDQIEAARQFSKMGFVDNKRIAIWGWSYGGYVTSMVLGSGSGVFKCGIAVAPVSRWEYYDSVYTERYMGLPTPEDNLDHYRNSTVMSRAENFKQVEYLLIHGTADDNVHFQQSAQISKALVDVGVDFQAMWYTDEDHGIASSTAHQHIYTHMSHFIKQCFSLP

[2] = system: normal hTERT-RPE1 cell line; test: Cytotoxicity bioassay; assay type: cell-based; details: MTT
DPP-9 = DPP-9 (Homo sapiens, UniProt Q86TI2); test: In vitro DPP-9 selectivity assay, fluorescence-based; assay type: biochemical
DPP-9, sequence (Q86TI2 whole entry): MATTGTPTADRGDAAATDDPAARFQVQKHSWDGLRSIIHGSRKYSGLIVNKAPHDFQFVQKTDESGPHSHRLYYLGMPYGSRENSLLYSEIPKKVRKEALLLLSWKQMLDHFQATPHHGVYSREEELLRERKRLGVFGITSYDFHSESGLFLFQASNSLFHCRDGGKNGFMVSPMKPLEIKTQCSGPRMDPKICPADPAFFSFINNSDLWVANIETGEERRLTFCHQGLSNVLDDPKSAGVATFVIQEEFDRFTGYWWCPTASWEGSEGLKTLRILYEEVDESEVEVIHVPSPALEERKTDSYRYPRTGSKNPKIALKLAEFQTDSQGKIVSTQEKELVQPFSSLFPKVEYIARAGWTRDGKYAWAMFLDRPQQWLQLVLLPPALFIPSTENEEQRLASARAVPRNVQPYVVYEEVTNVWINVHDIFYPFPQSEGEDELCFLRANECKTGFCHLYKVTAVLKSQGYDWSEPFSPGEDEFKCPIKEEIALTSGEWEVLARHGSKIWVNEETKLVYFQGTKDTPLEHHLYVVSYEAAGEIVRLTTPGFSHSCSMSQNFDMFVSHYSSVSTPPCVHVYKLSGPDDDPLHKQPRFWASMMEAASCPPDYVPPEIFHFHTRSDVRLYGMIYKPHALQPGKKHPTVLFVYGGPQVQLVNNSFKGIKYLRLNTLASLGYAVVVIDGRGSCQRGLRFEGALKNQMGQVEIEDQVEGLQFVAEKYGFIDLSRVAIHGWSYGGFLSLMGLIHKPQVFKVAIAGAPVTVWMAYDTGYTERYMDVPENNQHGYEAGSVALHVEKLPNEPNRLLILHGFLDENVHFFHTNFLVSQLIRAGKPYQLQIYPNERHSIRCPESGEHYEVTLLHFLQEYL

DPP-8 = DPP-8 (Homo sapiens, UniProt Q6V1X1); test: In vitro DPP-8 selectivity assay, fluorescence-based; assay type: biochemical
DPP-8, sequence (Q6V1X1 whole entry): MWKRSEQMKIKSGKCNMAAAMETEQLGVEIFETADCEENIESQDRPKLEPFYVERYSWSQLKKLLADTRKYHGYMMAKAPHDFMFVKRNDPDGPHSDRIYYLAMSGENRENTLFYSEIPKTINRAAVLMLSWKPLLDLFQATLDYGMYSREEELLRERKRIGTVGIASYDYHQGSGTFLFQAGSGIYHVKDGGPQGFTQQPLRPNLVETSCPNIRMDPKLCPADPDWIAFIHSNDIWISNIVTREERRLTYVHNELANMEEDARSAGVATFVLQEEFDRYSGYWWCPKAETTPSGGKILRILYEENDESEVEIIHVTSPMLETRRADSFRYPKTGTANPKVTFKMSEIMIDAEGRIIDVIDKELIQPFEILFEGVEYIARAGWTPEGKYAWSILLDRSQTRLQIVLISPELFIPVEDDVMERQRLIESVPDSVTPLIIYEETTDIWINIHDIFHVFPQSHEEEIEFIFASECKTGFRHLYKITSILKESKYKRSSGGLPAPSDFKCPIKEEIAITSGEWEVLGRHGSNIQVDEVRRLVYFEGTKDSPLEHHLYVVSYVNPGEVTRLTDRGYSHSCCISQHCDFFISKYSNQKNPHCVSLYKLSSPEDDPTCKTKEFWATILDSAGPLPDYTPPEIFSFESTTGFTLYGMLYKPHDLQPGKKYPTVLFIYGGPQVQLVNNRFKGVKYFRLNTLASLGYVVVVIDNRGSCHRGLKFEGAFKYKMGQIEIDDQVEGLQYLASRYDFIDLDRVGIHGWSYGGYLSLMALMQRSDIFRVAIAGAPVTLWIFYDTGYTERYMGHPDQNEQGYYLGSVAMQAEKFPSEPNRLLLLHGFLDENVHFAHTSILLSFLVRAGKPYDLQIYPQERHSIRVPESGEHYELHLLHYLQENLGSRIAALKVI

Cn1c(=O)c(=O)n(C)c2cc(S(=O)(=O)NNC(=O)CCl)ccc21 [Compound 9b, N′-(2-Chloroacetyl)-1,4-dimethyl-2,3-dioxo-1,2,3,4-tetrahydroquinoxaline-6-sulfono hydrazide] was tested, and the “Blood glucose level (1 h)” value [1] was 223.89 ± 3.85 mg/dL, the “Blood glucose level (2 h)” value [1] was 118.12 ± 5.95 mg/dL and the “Blood glucose level (3 h)” value [1] was 89.12 ± 4.21 mg/dL. For the same molecule, the “Blood glucose level (6 h)” value [1] was 85.25 ± 2.12 mg/dL.
With Cn1c(=O)c(=O)n(C)c2cc(S(=O)(=O)Nc3ccc(C(=O)O)cc3)ccc21 [Compound 6c, 4-(1,4-Dimethyl-2,3-dioxo-1,2,3,4-tetrahydroquinoxaline-6-sulfonamido)benzoic acid] the “Blood glucose level (1 h)” value [1] was 220.59 ± 5.12 mg/dL, the “Blood glucose level (2 h)” value [1] was 125.31 ± 3.47 mg/dL and the “Blood glucose level (3 h)” value [1] was 90.68 ± 3.45 mg/dL. The “Blood glucose level (6 h)” value [1] was 90.06 ± 7.25 mg/dL.
For COc1ccc(NC(=S)NNS(=O)(=O)c2ccc3c(c2)n(C)c(=O)c(=O)n3C)cc1 [Compound 10h, 2-((1,4-Dimethyl-2,3-dioxo-1,2,3,4-tetrahydroquinoxalin-6-yl)sulfonyl)-N-(4-methoxyphenyl)hydrazine-1-carbothioamide], the “DPP-4 suppression activity (in words)” value (DPP-4) was “inactive; also recorded: completely lost the activity”.
With Cn1c(=O)c(=O)n(C)c2cc(S(=O)(=O)NNC(=O)NC(=O)c3ccccc3)ccc21 [Compound 10c, N-Benzoyl-2-((1,4-dimethyl-2,3-dioxo-1,2,3,4-tetrahydroquinoxalin-6-yl)sulfonyl)hydrazine-1-carboxamide] the “Blood glucose level (1 h)” value [1] was 225.65 ± 3.85 mg/dL, the “Blood glucose level (2 h)” value [1] was 155.33 ± 2.78 mg/dL and the “Blood glucose level (3 h)” value [1] was 137.34 ± 9.48 mg/dL. The “Blood glucose level (6 h)” value [1] was 104.08 ± 3.35 mg/dL.
Cn1c(=O)c(=O)n(C)c2cc(S(=O)(=O)Nc3ccccc3S)ccc21 [Compound 6f, N-(2-Mercaptophenyl)-1,4-dimethyl-2,3-dioxo-1,2,3,4-tetrahydroquinoxaline-6-sulfonamide] was tested, and the “Blood glucose level (1 h)” value [1] was 218.00 ± 4.26 mg/dL, the “Blood glucose level (2 h)” value [1] was 118.07 ± 8.21 mg/dL and the “Blood glucose level (3 h)” value [1] was 97.09 ± 6.39 mg/dL. For the same molecule, the “Blood glucose level (6 h)” value [1] was 93.25 ± 7.49 mg/dL.
With Cn1c(=O)c(=O)n(C)c2cc(S(=O)(=O)NNC(=O)Nc3ccc(Cl)cc3)ccc21 [Compound 10d, N-(4-Chlorophenyl)-2-((1,4-dimethyl-2,3-dioxo-1,2,3,4-tetrahydroquinoxalin-6-yl)sulfonyl)hydrazine-1-carboxamide] the “DPP-4 suppression activity (in words)” value (DPP-4) was “inactive; also recorded: completely lost the activity”.
With Cn1c(=O)c(=O)n(C)c2cc(S(=O)(=O)NNC(=S)NC3CCCCC3)ccc21 [Compound 10f, N-Cyclohexyl-2-((1,4-dimethyl-2,3-dioxo-1,2,3,4-tetrahydroquinoxalin-6-yl)sulfonyl)hydrazine-1-carbothioamide] the “Blood glucose level (1 h)” value [1] was 237.33 ± 3.85 mg/dL, the “Blood glucose level (2 h)” value [1] was 127.33 ± 4.23 mg/dL and the “Blood glucose level (3 h)” value [1] was 100.06 ± 6.29 mg/dL. For the same molecule, the “Blood glucose level (6 h)” value [1] was 89.66 ± 2.27 mg/dL.
For Cn1c(=O)c(=O)n(C)c2cc(S(=O)(=O)NNC(=O)c3ccccc3)ccc21 [Compound 9c, N′-Benzoyl-1,4-dimethyl-2,3-dioxo-1,2,3,4-tetrahydroquinoxaline-6-sulfonohydrazide], the “Blood glucose level (1 h)” value [1] was 235.40 ± 3.85 mg/dL, the “Blood glucose level (2 h)” value [1] was 120.11 ± 2.35 mg/dL and the “Blood glucose level (3 h)” value [1] was 96.68 ± 4.25 mg/dL. For the same molecule, the “Blood glucose level (6 h)” value [1] was 80.16 ± 5.01 mg/dL.
With Cn1c(=O)c(=O)n(C)c2cc(S(=O)(=O)Nc3nccs3)ccc21 [Compound 6a, 1,4-Dimethyl-2,3-dioxo-N-(thiazol-2-yl)-1,2,3,4-tetrahydroquinoxaline-6-sulfonamide] the “DPP-4 suppression activity (in words)” value (DPP-4) was “inactive; also recorded: completely lost”.
CC(=O)c1ccc(NS(=O)(=O)c2ccc3c(c2)n(C)c(=O)c(=O)n3C)cc1 [Compound 6b, N-(4-Acetylphenyl)-1,4-dimethyl-2,3-dioxo-1,2,3,4-tetrahydroquinoxaline-6-sulfonamide] was tested, and the “Blood glucose level (1 h)” value [1] was 235.64 ± 4.25 mg/dL, the “Blood glucose level (2 h)” value [1] was 127.33 ± 7.15 mg/dL and the “Blood glucose level (3 h)” value [1] was 95.67 ± 6.21 mg/dL. For the same molecule, the “Blood glucose level (6 h)” value [1] was 96.24 ± 4.29 mg/dL.
For CC(=O)NNS(=O)(=O)c1ccc2c(c1)n(C)c(=O)c(=O)n2C [Compound 9a, N′-Acetyl-1,4-dimethyl-2,3-dioxo-1,2,3,4-tetrahydroquinoxaline-6-sulfonohydrazide], the “Inhibition% of normal hTERT-RPE1 cells” value [2] was 20%, the “Blood glucose level (1 h)” value [1] was 237.40 ± 3.15 mg/dL and the “Blood glucose level (2 h)” value [1] was 115.11 ± 4.25 mg/dL. For the same molecule, the “Blood glucose level (3 h)” value [1] was 97.12 ± 8.37 mg/dL, the “Blood glucose level (6 h)” value [1] was 85.23 ± 1.69 mg/dL and the IC50 (DPP-9) was over 100000 nM. For the same molecule, the IC50 (DPP-8) was over 100000 nM and the “selectivity towards DPP-4 inhibition over DPP-8/9” value (DPP-8; DPP-4 versus DPP-8/9) was over 1000 folds.
With Cn1c(=O)c(=O)n(C)c2cc(S(=O)(=O)Nc3ccc(Br)cc3)ccc21 [Compound 6e, N-(4-Bromophenyl)-1,4-dimethyl-2,3-dioxo-1,2,3,4-tetrahydroquinoxaline-6-sulfonamide] the IC50 (DPP-4) was 0.724 nM, the “Blood glucose level (1 h)” value [1] was 222.09 ± 4.85 mg/dL and the “Blood glucose level (2 h)” value [1] was 125.04 ± 3.26 mg/dL. The “Blood glucose level (3 h)” value [1] was 95.28 ± 4.55 mg/dL and the “Blood glucose level (6 h)” value [1] was 92.17 ± 8.45 mg/dL.
For Cn1c(=O)c(=O)n(C)c2cc(S(=O)(=O)Nc3ccc(S(N)(=O)=O)cc3)ccc21 [Compound 7a, 1,4-Dimethyl-2,3-dioxo-N-(4-sulfamoylphenyl)-1,2,3,4-tetrahydroquinoxaline-6-sulfonamide], the “folds more potent DPP-4 inhibitory effect than Linagliptin” value (DPP-4) was 1.2–1.6 folds, the IC50 (DPP-4) was 0.617 nM and the “Blood glucose level (1 h)” value [1] was 251.29 ± 2.80 mg/dL. For the same molecule, the “Blood glucose level (2 h)” value [1] was 138.16 ± 9.23 mg/dL, the “Blood glucose level (3 h)” value [1] was 122.08 ± 3.31 mg/dL and the “Blood glucose level (6 h)” value [1] was 99.25 ± 4.35 mg/dL.
Cn1c(=O)c(=O)n(C)c2cc(S(=O)(=O)Nc3ccc(F)cc3)ccc21 [Compound 6d, N-(4-Fluorophenyl)-1,4-dimethyl-2,3-dioxo-1,2,3,4-tetrahydroquinoxaline-6-sulfonamide] was tested, and the “Blood glucose level (1 h)” value [1] was 226.33 ± 6.34 mg/dL, the “Blood glucose level (2 h)” value [1] was 120.08 ± 4.11 mg/dL and the “Blood glucose level (3 h)” value [1] was 99.33 ± 1.29 mg/dL. The “Blood glucose level (6 h)” value [1] was 93.33 ± 6.11 mg/dL.
In the case of CC#CCn1c(N2CCC[C@@H](N)C2)nc2c1c(=O)n(Cc1nc(C)c3ccccc3n1)c(=O)n2C [Linagliptin, reference compound], the “Blood glucose level (1 h)” value [1] is reported as 220.01 ± 3.85 mg/dL, the “Blood glucose level (2 h)” value [1] is reported as 120.89 ± 1.76 mg/dL and the “Blood glucose level (3 h)” value [1] is reported as 85.11 ± 2.39 mg/dL. The “Blood glucose level (6 h)” value [1] was 85.00 ± 5.15 mg/dL.
For Cn1c(=O)c(=O)n(C)c2cc(S(=O)(=O)NNC(=O)NCc3ccccc3)ccc21 [Compound 10b, N-Benzyl-2-((1,4-dimethyl-2,3-dioxo-1,2,3,4-tetrahydroquinoxalin-6-yl)sulfonyl)hydrazine-1-carboxamide], the “Blood glucose level (1 h)” value [1] was 228.71 ± 3.85 mg/dL, the “Blood glucose level (2 h)” value [1] was 120.09 ± 3.35 mg/dL and the “Blood glucose level (3 h)” value [1] was 90.66 ± 5.35 mg/dL. For the same molecule, the “Blood glucose level (6 h)” value [1] was 85.66 ± 4.10 mg/dL.
